From ChEMBL document CHEMBL1649261, “Pharmacodynamic profile of tigecycline against methicillin-resistant Staphylococcus aureus in an experimental pneumonia model” (Antimicrob Agents Chemother, 2009)
Values after ≈ are worked out from the molar mass of the structure shown.

Legend:
Staphylococcus aureus [1] = assay: Antibacterial activity against methicillin-susceptible Staphylococcus aureus ATCC 29213 by microdilution method; format: functional
Procedure, shortened: (§1)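 Tigecycline MIC measured in triplicate by broth microdilution following CLSI guidelines. Isolates were stored at −80°C in skim milk and subcultured twice on blood agar before testing.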

Staphylococcus aureus [2] = assay: Antibacterial activity against community-acquired methicillin-resistant Staphylococcus aureus 144 by microdilution method; format: functional; procedure, shortened: as §1
Staphylococcus aureus [3] = assay: Antibacterial activity against community-acquired methicillin-resistant Staphylococcus aureus 147 by microdilution method; format: functional; procedure, shortened: as §1
Staphylococcus aureus [4] = assay: Antibacterial activity against hospital-acquired methicillin-resistant Staphylococcus aureus 152 by microdilution method; format: functional; procedure, shortened: as §1
[5] = Cmax in BALB/c mouse infected with Staphylococcus aureus at 12.5 mg/kg, sc administered as single dose; format: ADME, organism-based; design: dose 12.5 mg/kg, route subcutaneous; conditions: in vivo
Procedure, shortened: (§2)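 Neutropenic BALB/c mice (cyclophosphamide ip 250 and 100 mg/kg, days −4 and −1) with S. aureus pneumonia from oral instillation of 0.05 ml of a 3% mucin suspension received a single 0.2-ml sc dose in normal saline. Serum was taken at 0.25, 0.5, 1, 1.5, 2, 4, 6 and 8 h, six mice per time point. Drug was measured by validated HPLC.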

[6] = Cmax in BALB/c mouse infected with Staphylococcus aureus at 25 mg/kg, sc administered as single dose; format: ADME, organism-based; design: dose 25 mg/kg, route subcutaneous; conditions: in vivo; procedure, shortened: as §2
[7] = Tmax in BALB/c mouse infected with Staphylococcus aureus at 50 mg/kg, sc administered as single dose; format: ADME, organism-based; design: dose 50 mg/kg, route subcutaneous; conditions: in vivo; procedure, shortened: as §2
[8] = AUC (0 to 24 hrs) in BALB/c mouse infected with Staphylococcus aureus at 6.25 mg/kg, sc administered as single dose; format: ADME, organism-based; design: time < 24 hr, dose 6.25 mg/kg, route subcutaneous; conditions: plasma; procedure, shortened: as §2
[9] = AUC (0 to 24 hrs) in BALB/c mouse infected with Staphylococcus aureus at 12.5 mg/kg, sc administered as single dose; format: ADME, organism-based; design: time < 24 hr, dose 12.5 mg/kg, route subcutaneous; conditions: plasma; procedure, shortened: as §2
[10] = Half life in BALB/c mouse infected with Staphylococcus aureus at 6.25 mg/kg, sc administered as single dose; format: ADME, organism-based; design: dose 6.25 mg/kg, route subcutaneous; conditions: in vivo; procedure, shortened: as §2
[11] = Half life in BALB/c mouse infected with Staphylococcus aureus at 25 mg/kg, sc administered as single dose; format: ADME, organism-based; design: dose 25 mg/kg, route subcutaneous; conditions: in vivo; procedure, shortened: as §2
Mus musculus [12] = assay: Volume of distribution in BALB/c mouse infected with Staphylococcus aureus at 6.25 mg/kg, sc administered as single dose; format: ADME, organism-based; design: dose 6.25 mg/kg, route subcutaneous; conditions: in vivo; procedure, shortened: as §2
Mus musculus [13] = assay: Volume of distribution in BALB/c mouse infected with Staphylococcus aureus at 12.5 mg/kg, sc administered as single dose; format: ADME, organism-based; design: dose 12.5 mg/kg, route subcutaneous; conditions: in vivo; procedure, shortened: as §2
Mus musculus [14] = assay: Volume of distribution in BALB/c mouse infected with Staphylococcus aureus at 25 mg/kg, sc administered as single dose; format: ADME, organism-based; design: dose 25 mg/kg, route subcutaneous; conditions: in vivo; procedure, shortened: as §2
[15] = Protein binding in Staphylococcus aureus-infected BALB/c mouse serum at 12.5 mg/kg, sc administered as single dose; format: ADME, organism-based; design: dose 12.5 mg/kg, route subcutaneous; conditions: read-out: PB (converted)
Procedure, shortened: (§3)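 Ultrafiltration was run in triplicate with 30,000-MW cutoff devices. Drug was diluted into fresh mouse serum to final 1.5, 3, 6 and 15 μg/ml, held at 37°C for 10 min with shaking, and centrifuged at 1,000 × g for 45 min at 10°C. Binding was calculated as (S − SUF)/S × 100 for each concentration, each matched to a dose by its peak serum level.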

[16] = Protein binding in Staphylococcus aureus-infected BALB/c mouse serum at 25 mg/kg, sc administered as single dose; format: ADME, organism-based; design: dose 25 mg/kg, route subcutaneous; conditions: read-out: PB (converted); procedure, shortened: as §3
[17] = Protein binding in Staphylococcus aureus-infected BALB/c mouse serum at 50 mg/kg, sc administered as single dose; format: ADME, organism-based; design: dose 50 mg/kg, route subcutaneous; conditions: read-out: PB (converted); procedure, shortened: as §3
[18] = Ratio of fAUC (0 to 8 hrs) in epithelial lining fluid to plasma of Staphylococcus aureus-infected BALB/c mouse at 25 mg/kg, sc administered as single dose; format: ADME, organism-based; design: dose 25 mg/kg, route subcutaneous
Procedure, shortened: (§4)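 Neutropenic BALB/c mice (cyclophosphamide ip 250 and 100 mg/kg, 4 d and 1 d pre-inoculation) infected orally with S. aureus in 3% mucin. Single 0.2-ml sc dose in normal saline; six mice per time point. Serum sampled 0.25–8 h, BAL at 0.25, 1, 4, 8 h; HPLC; ELF by urea correction. Trapezoidal AUC0-8; serum corrected for ultrafiltration protein binding, BAL drug assumed free.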

[19] = Ratio of fAUC (0 to 8 hrs) in epithelial lining fluid to plasma of Staphylococcus aureus-infected BALB/c mouse at 50 mg/kg, sc administered as single dose; format: ADME, organism-based; design: dose 50 mg/kg, route subcutaneous; procedure, shortened: as §4
[20] = Ratio of fAUC to MIC in community-acquired methicillin-resistant Staphylococcus aureus 144-infected BALB/c mouse at 80% maximal effective concentration; format: functional
Procedure, shortened: (§5)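 Neutropenic BALB/c mice (cyclophosphamide 250 and 100 mg/kg i.p., 4 and 1 days before infection) were infected by oral inhalation of 0.05 ml inoculum in 3% mucin under isoflurane. Subcutaneous tigecycline (1.56–150 mg/kg/day, single or 2–3 divided doses, saline vehicle) was started 6 h post-infection. At 24 h lungs were homogenized and plated; change in log10 CFU was taken versus 0-h controls.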

[21] = Ratio of fAUC to MIC in community-acquired methicillin-resistant Staphylococcus aureus 147-infected BALB/c mouse at 80% maximal effective concentration; format: functional; procedure, shortened: as §5
[22] = Ratio of fAUC to MIC in community-acquired methicillin-resistant Staphylococcus aureus 144-infected BALB/c mouse at […] maximal effective concentration; format: functional; procedure, shortened: as §5
[23] = Ratio of fAUC to MIC in community-acquired methicillin-resistant Staphylococcus aureus 156-infected BALB/c mouse at […] maximal effective concentration; format: functional; procedure, shortened: as §5
[24] = Ratio of fAUC to MIC in hospital-acquired methicillin-resistant Staphylococcus aureus 56-infected BALB/c mouse at […] maximal effective concentration; format: functional; procedure, shortened: as §5
[25] = Ratio of fAUC to MIC in methicillin-susceptible Staphylococcus aureus ATCC 29213-infected BALB/c mouse at bacteriostatic concentration; format: functional
Procedure, shortened: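 Mice were neutropenic and infected by lung instillation with ATCC 29213, with the MIC set by CLSI broth microdilution in triplicate. Sc treatment started 6 h post-inoculation at 1.56–150 mg/kg/day, given as one, two or three doses. Lung CFU at 24 h were compared with 0-h controls. Change in log10 CFU was fitted against protein-binding-corrected fAUC/MIC with a sigmoid Emax model.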

[26] = Ratio of fAUC to MIC in community-acquired methicillin-resistant Staphylococcus aureus 147-infected BALB/c mouse at bacteriostatic concentration; format: functional; procedure, shortened: as §5
[27] = Ratio of fAUC to MIC in hospital-acquired methicillin-resistant Staphylococcus aureus 152-infected BALB/c mouse at bacteriostatic concentration; format: functional
Procedure, shortened: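 Neutropenic BALB/c mice (cyclophosphamide ip 250 and 100 mg/kg, 4 days and 1 day pre-inoculation), isoflurane-anaesthetised, inoculated via the mouth with 0.05 ml of 3.0 × 10^8 CFU/ml in 3% mucin. SC tigecycline in saline, 1.56–150 mg/kg/day single or 2–3 divided doses from 6 h. Whole-lung CFU at 24 h versus 0-h controls; sigmoid Emax fit of Δlog10 CFU against fAUC/MIC gives stasis value.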

## CN(C)c1cc(NC(=O)CNC(C)(C)C)c(O)c2c1C[C@H]1C[C@H]3[C@H](N(C)C)C(O)=C(C(N)=O)C(=O)[C@@]3(O)C(O)=C1C2=O [TIGECYCLINE]
Staphylococcus aureus [1]
  MIC: 0.25 mg/L (≈ 0.427 µM)
Staphylococcus aureus [2]
  MIC: 0.25 mg/L (≈ 0.427 µM)
Staphylococcus aureus [3]
  MIC: 0.25 mg/L (≈ 0.427 µM)
Staphylococcus aureus [4]
  MIC: 0.25 mg/L (≈ 0.427 µM)
[5]
  Cmax: 3.09 µg/mL
[6]
  Cmax: 5.99 µg/mL
[7]
  Tmax: 0.35 h
[8]
  AUC(0-t) at 24 h: 9.98 µg·h/mL
[9]
  AUC(0-t) at 24 h: 16.5 µg·h/mL
[10]
  half-life: 12.4 h
[11]
  half-life: 12.4 h
Mus musculus [12]
  Vd: 3.44 L/kg
Mus musculus [13]
  Vd: 3.62 L/kg
Mus musculus [14]
  Vd: 2.77 L/kg
[15]
  fraction unbound: 0.128
[16]
  fraction unbound: 0.063
[17]
  fraction unbound: 0.041
[18]
  Kp uu: 15.1
[19]
  Kp uu: 23.9
[20]
  fAUC/MIC: 2.64
[21]
  fAUC/MIC: 3.12
[22]
  fAUC/MIC: 2.29
[23]
  fAUC/MIC: 3.91
[24]
  fAUC/MIC: 0.38
[25]
  fAUC/MIC: 2.38
[26]
  fAUC/MIC: 0.41
[27]
  fAUC/MIC: 1.51
